Results gathered from unrelated publications.
CYP3A7: Cytochrome P450 3A7 (CYP3A7, Homo sapiens, UniProt P24462)

Compound | tested on | assay | system | conditions | measurement | value
CCCC/C=C/C=C/CC(=O)O[C@@]12[C@H](OC(=O)c3ccccc3)[C@@H](C)[C@]3(O)[C@@H]4C=C(C)C(=O)[C@@]4(O)[C@H](O)C(CO)=C[C@H]3[C@@H]1C2(C)C | MT4 | cell growth or viability, ATP luminescence |  |  | CC50 | > 7 µM
C=C(C)[C@@]12O[C@@]3(/C=C/C=C/C=C/CCC)O[C@@H]1[C@@H]1[C@@H]4O[C@]4(CO)[C@@H](O)[C@]4(O)C(=O)C(C)=C[C@H]4[C@@]1(O3)[C@H](C)[C@H]2OC(=O)/C=C/c1ccccc1 | MT4 | cell growth or viability, ATP luminescence |  | 96 h | IC50 | > 0.034 µM
O=C(O)C(F)(F)C(F)(F)C(F)(F)C(F)(F)C(F)(F)C(F)(F)C(F)(F)F | CYP3A7 | enzyme activity, inhibitor |  | 100 µM, pH 7.4 | inhibition | 35.8%
CCCC/C=C/C=C/CC(=O)O[C@@]12[C@H](OC(=O)c3ccccc3)[C@@H](C)[C@@]3(O)[C@@H](C=C(CO)C[C@]4(O)C(=O)C(C)=C[C@@H]34)[C@@H]1C2(C)C | MT4 | cell growth or viability, ATP luminescence |  |  | CC50 | > 7 µM
Cc1ncc2n1-c1ccc(Cl)cc1C(c1ccccc1F)=NC2 |  | metabolic stability | Sprague-Dawley rat, hepatocytes | 1 µM, 4 h | compound remaining | 0.3%
CC[C@H](C)[C@H]1C(=O)N2CCC[C@H]2C(=O)O[C@H](C(C)(C)C)C[C@@H](C)C[C@H](O)CC2=N[C@@H](CCC(=O)N[C@@H](Cc3ccc(OC)cc3)C(=O)N(C)[C@@H](C)C(=O)N1C)CS2 |  | metabolic stability | female CD-1 mouse, liver microsomes | 1 µM, 0 h, pH 7.4 | compound remaining | 100%
COC(=O)N[C@H](C(=O)NN(CC[C@@]1(Cc2ccccc2)C(=O)N([C@H]2c3ccccc3C[C@H]2O)C[C@@H]1O)Cc1ccc(-c2cccnc2)cc1)C(C)(C)C | MT4 | cell growth or viability, XTT |  | 5 days | CC50 | > 50 µM
C=C(C)[C@@]12O[C@@]3(/C=C/C=C/C=C/CCC)O[C@@H]1[C@@H]1[C@@H]4O[C@]4(CO)[C@@H](O)[C@]4(O)C(=O)C(C)=C[C@H]4[C@@]1(O3)[C@H](C)[C@H]2OC(=O)/C=C/c1ccc(O)c(OC)c1 | MT4 | cell growth or viability, ATP luminescence |  | 96 h | IC50 | > 0.034 µM
O=S(=O)(O)C(F)(F)C(F)(F)C(F)(F)C(F)(F)C(F)(F)C(F)(F)C(F)(F)C(F)(F)F | CYP3A7 | enzyme activity, inhibitor, fluorescence |  |  | IC50 | 20.4 µM
COC(=O)N[C@H](C(=O)NN(CC[C@@]1(Cc2ccccc2)C(=O)N([C@H]2c3ccccc3C[C@H]2O[Si](C)(C)C(C)(C)C)C[C@@H]1O[Si](C)(C)C(C)(C)C)Cc1ccc(Br)cc1)C(C)(C)C | MT4 | cell growth or viability, XTT |  | 5 days | CC50 | > 50 µM
CCCCCC/C=C/CC(=O)O[C@@]12[C@H](OC(=O)c3ccccc3)[C@@H](C)[C@]3(O)[C@@H]4C=C(C)C(=O)[C@@]4(O)[C@H](O)C(CO)=C[C@H]3[C@@H]1C2(C)C | MT4 | cell growth or viability, ATP luminescence |  |  | CC50 | > 7 µM
C=C(C)[C@@]12O[C@@]3(/C=C/C=C/CCCCC)O[C@@H]1[C@@H]1[C@@H]4O[C@]4(CO)[C@@H](O)[C@]4(O)C(=O)C(C)=C[C@H]4[C@@]1(O3)[C@H](C)[C@H]2OC(=O)/C=C/c1ccccc1 | MT4 | cell growth or viability, ATP luminescence |  | 96 h | IC50 | > 0.034 µM
Cc1ncc2n1-c1ccc(Cl)cc1C(c1ccccc1F)=NC2 |  | metabolic stability | male rat, liver microsomes | 1 µM, 30 min | compound remaining | < 7%
COC(=O)N[C@H](C(=O)NN(CC[C@@]1(Cc2ccccc2)C(=O)N([C@H]2c3ccccc3C[C@H]2O)C[C@@H]1O)Cc1ccc(Br)cc1)C(C)(C)C | MT4 | cell growth or viability, XTT |  | 5 days | CC50 | > 50 µM
C=C(C)[C@@]12O[C@@]3(c4ccccc4)O[C@@H]1[C@@H]1[C@@H]4O[C@]4(CO)[C@@H](O)[C@]4(O)C(=O)C(C)=C[C@H]4[C@@]1(O3)[C@H](C)[C@H]2OC(=O)/C=C/C=C/C=C/CCC | MT4 | cell growth or viability, ATP luminescence |  | 96 h | IC50 | > 0.034 µM
CC[C@H](C)[C@H]1C(=O)N2CCC[C@H]2C(=O)O[C@H](C(C)(C)C)C[C@@H](C)C[C@H](O)[C@H](C)C2=N[C@@H](CCC(=O)N[C@@H](Cc3ccc(OC)cc3)C(=O)N(C)[C@@H](C)C(=O)N1C)CS2 |  | metabolic stability | female CD-1 mouse, liver microsomes | 1 µM, 0 h, pH 7.4 | compound remaining | 100%
N=c1c2c(-c3ccccc3)c(-c3ccccc3)n(Cc3ccccc3)c2ncn1[C@H]1CC[C@H](O)CC1 |  | metabolic stability | CD-1 mouse, hepatocytes | 1 µM, 4 h | compound remaining | 103%
C=C(C)[C@@]12O[C@@]3(/C=C/C=C/CCCCC)O[C@@H]1[C@@H]1[C@@H]4O[C@]4(CO)[C@@H](O)[C@]4(O)C(=O)C(C)=C[C@H]4[C@@]1(O3)[C@H](C)[C@H]2OC(=O)/C=C/c1ccc(O)cc1 | MT4 | cell growth or viability, ATP luminescence |  | 96 h | IC50 | > 0.034 µM
C#Cc1ccc2c(c1)C(c1ccccc1F)=N[C@@H](C)c1c(C(=O)OCC(F)(F)F)ncn1-2 |  | metabolic stability | mouse, liver microsomes | 20 min | compound remaining | < 5%
C=C(C)[C@@]12O[C@@]3(/C=C/C=C/C=C/CCC)O[C@@H]1[C@@H]1[C@@H]4O[C@]4(CO)[C@@H](O)[C@]4(O)C(=O)C(C)=C[C@H]4[C@@]1(O3)[C@H](C)[C@H]2OC(=O)/C=C/c1ccc(O)cc1 | MT4 | cell growth or viability, ATP luminescence |  | 96 h | IC50 | > 0.034 µM
O=S(=O)(O)C(F)(F)C(F)(F)C(F)(F)C(F)(F)C(F)(F)C(F)(F)F | CYP3A7 | enzyme activity, inhibitor |  | 100 µM, pH 7.4 | inhibition | 48.8%
